# Measurements reported in ChEMBL document CHEMBL1641515, “Inhibition of secreted phospholipases A₂ by 2-oxoamides based on α-amino acids: Synthesis, in vitro evaluation and molecular docking calculations” (Bioorg Med Chem, 2011).
# Experiments:
# [1] = target: T1, Group 10 secretory phospholipase A2 (Mus musculus) (UniProt Q9QXX3); assay: Inhibition of mouse group 10 sPLA2 by fluorescence assay; conditions: concentration not given here
# T1 sequence (whole entry): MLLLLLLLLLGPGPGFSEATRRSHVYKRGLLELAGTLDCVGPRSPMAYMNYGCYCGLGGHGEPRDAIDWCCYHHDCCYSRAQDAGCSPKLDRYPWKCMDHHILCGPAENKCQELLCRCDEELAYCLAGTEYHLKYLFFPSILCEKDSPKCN
# Outline: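 Mouse GX sPLA2, recombinant, 10.7 ng per well, in 50 mM Tris-HCl pH 8.0 with 50 mM KCl, 1 mM CaCl2 and BSA. Started with pyrPG vesicles and read at ex 342/em 395 nm. Percent inhibition from initial fluorescence slopes at five concentrations. IC50 from a variable-slope sigmoidal dose-response fit.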
# [2] = target: T2, Group 10 secretory phospholipase A2 (Homo sapiens) (UniProt O15496); assay: Inhibition of human group 10 sPLA2 at […] by fluorescence assay
# T2 sequence (whole entry): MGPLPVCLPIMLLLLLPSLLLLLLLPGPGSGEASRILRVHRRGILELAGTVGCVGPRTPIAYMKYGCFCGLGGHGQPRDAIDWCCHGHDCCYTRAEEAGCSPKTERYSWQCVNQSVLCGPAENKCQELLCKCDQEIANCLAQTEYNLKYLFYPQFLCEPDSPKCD
# [3] = target: T3, Phospholipase A2 group V (Mus musculus, UniProt P97391); assay: Inhibition of mouse group 5 sPLA2 by fluorescence assay
# T3 sequence (P97391 whole entry): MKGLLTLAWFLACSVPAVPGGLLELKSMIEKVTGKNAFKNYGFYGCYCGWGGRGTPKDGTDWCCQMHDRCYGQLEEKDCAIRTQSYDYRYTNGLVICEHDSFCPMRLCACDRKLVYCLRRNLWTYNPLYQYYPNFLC
# [4] = target: T4, Phospholipase A2, membrane associated (Mus musculus, UniProt P31482); assay: Inhibition of mouse group 2A sPLA2 by fluorescence assay
# T4 sequence (P31482 whole entry): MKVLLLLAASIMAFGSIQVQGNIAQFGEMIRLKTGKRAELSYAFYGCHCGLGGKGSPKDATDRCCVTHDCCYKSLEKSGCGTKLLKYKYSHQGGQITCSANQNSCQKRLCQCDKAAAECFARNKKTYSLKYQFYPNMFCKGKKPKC
# [5] = target: T5, Phospholipase A2 group V (Homo sapiens, UniProt P39877); assay: Inhibition of human group 5 sPLA2 by fluorescence assay
# T5 sequence (P39877 whole entry): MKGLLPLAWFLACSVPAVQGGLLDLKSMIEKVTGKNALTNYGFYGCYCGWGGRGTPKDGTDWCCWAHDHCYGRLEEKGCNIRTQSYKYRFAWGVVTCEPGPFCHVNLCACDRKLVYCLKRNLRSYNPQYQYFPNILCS
# Outline: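 Recombinant human GV sPLA2 (12.5 ng/well) with pyrPG vesicle substrate in Tris-HCl pH 8.0, KCl, CaCl2 and BSA. Monitored by fluorescence (342/395 nm), using initial slopes. […] IC50 by variable-slope sigmoidal regression on log concentration; duplicate or triplicate runs, mean with SD.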
# [6] = target: T6, Phospholipase A2, membrane associated (Homo sapiens, UniProt P14555); assay: Inhibition of human group 2A sPLA2 by fluorescence assay
# T6 sequence (P14555 whole entry): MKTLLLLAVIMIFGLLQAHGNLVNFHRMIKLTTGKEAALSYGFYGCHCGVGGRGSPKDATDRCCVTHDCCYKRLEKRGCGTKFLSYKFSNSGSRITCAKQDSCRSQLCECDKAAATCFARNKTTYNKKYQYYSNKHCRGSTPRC
# Outline: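 Continuous fluorimetric assay with recombinant human GIIA sPLA2 (6 ng/well) on pyrPG vesicles, pH 8.0 Tris buffer with Ca2+, KCl and BSA. Readout at ex 342/em 395 nm, initial slopes. […] Nonlinear variable-slope sigmoidal fit gives IC50; mean of duplicate or triplicate analyses with SD.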
# [7] = target: T7, Phospholipase A2 group V (Homo sapiens) (UniProt P39877); assay: Inhibition of human group 5 sPLA2 at […] by fluorescence assay
# T7 sequence (whole entry): T5 sequence (P39877 whole entry)
# [8] = target: T8, Phospholipase A2, membrane associated (Homo sapiens) (UniProt P14555); assay: Inhibition of human group 2A sPLA2 at […] by fluorescence assay
# T8 sequence (whole entry): T6 sequence (P14555 whole entry)
# [9] = target: T9, Group 10 secretory phospholipase A2 (Homo sapiens, UniProt O15496); assay: Inhibition of human group 10 sPLA2 by fluorescence assay
# T9 sequence (O15496 whole entry): T2 sequence (whole entry)
Compound,inhibition [1] [%],inhibition [2] [%],IC50 [3] [nM],IC50 [4] [nM],IC50 [5] [nM],IC50 [6] [nM],inhibition [7] [%],inhibition [8] [%],IC50 [9] [nM]
CCCCCCCCCCCCCCC(=O)C(=O)NCC(=O)OC,,22,,,,,9,3,
CCCCCCCCCCCCCCCC(=O)N[C@@H](CC(C)C)C(=O)O,,,,,> 1660,> 1660,,,
CCCCCCCCCCCCCCC(=O)C(=O)N[C@@H](Cc1ccccc1)C(=O)O,,,,,> 1660,> 1660,,,> 1660

# The remaining lines, values ahead:
inhibition [1] [%],inhibition [2] [%],IC50 [3] [nM],IC50 [4] [nM],IC50 [5] [nM],IC50 [6] [nM],inhibition [7] [%],inhibition [8] [%],IC50 [9] [nM],Compound
58,50,2600,180,440,300,,,,CCCCCCCCCCCCCCC(=O)C(=O)N[C@@H](CC(C)C)C(=O)O
,7,,,,11700,49,,,CCCCCCCCCCCCCCC(=O)C(=O)NCCCCC(=O)O
,23,,,,4200,43,,,CCCCCCCCCCCCCCC(=O)C(=O)NCC(=O)O
,,,,1500,1750,,,> 1660,CCCCCCCCCCCCCCC(=O)C(=O)N[C@H](CC(C)C)C(=O)O
,18,,,,5600,47,,,CCCCCCCCCCCCCCC(=O)C(=O)NCCC(=O)O
